Measured values from ChEMBL document CHEMBL1142890, “Structure-antibacterial activity of arylcarbonyl- and arylsulfonyl-piperazine 5-triazolylmethyl oxazolidinones” (2007).
In brackets after ≈: the same amount, converted by molar mass.

Columns and labels:
Staphylococcus aureus [1] = assay: Antimicrobial activity against Staphylococcus aureus ATCC 25922 in presence of 50% human plasma […]; assay type: functional; conditions: ATCC 25923, Plasma, in the assay text read “ATCC 25923” for “ATCC 25922”
Method in brief: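 S. aureus ATCC 25923 tested in Mueller–Hinton broth supplemented with 50% human plasma. Test compounds dissolved in 20% water in DMSO. Inoculum 10⁷ CFU/ml, incubated 35 °C for 18 h. MIC was the lowest concentration completely inhibiting growth.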

Staphylococcus aureus [2] = assay: Antimicrobial activity against methicillin-susceptible Staphylococcus aureus by agar dilution method; assay type: functional
Method in brief: (§1)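 Agar dilution per CLSI on Mueller-Hinton agar, test agents at 0.12 to 8 µg/ml; test compounds dissolved in 20% water in DMSO, linezolid in 40% water in ethanol, vancomycin in water. Clinical isolates inoculated at final 10^7 CFU/ml, incubated 35 °C for 18 h. MIC = lowest concentration completely inhibiting growth; reported as range across isolates.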

Staphylococcus aureus [3] = assay: Antimicrobial activity against methicillin-resistant Staphylococcus aureus by agar dilution method; assay type: functional; method in brief: as §1
Staphylococcus [4] = assay: Antimicrobial activity against methicillin-susceptible coagulase-negative staphylococcus by agar dilution method; assay type: functional; method in brief: as §1
Streptococcus pneumoniae = assay: Antimicrobial activity against Streptococcus pneumoniae by agar dilution method; assay type: functional
Method in brief: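 Agar dilution per CLSI on Mueller–Hinton agar holding drug dilutions from 0.12 to 8 µg/ml. Staphylococci and enterococci tested on plain MH agar, S. pneumoniae on MH agar with 5% sheep blood. Test compounds dissolved in 20% water in DMSO. Inoculum 10⁷ CFU/ml, incubated 35 °C for 18 h. MIC was the lowest concentration giving complete growth inhibition.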

Enterococcus [5] = assay: Antimicrobial activity against vancomycin-sensitive Enterococcus by agar dilution method; assay type: functional; method in brief: as §1
Enterococcus [6] = assay: Antimicrobial activity against vancomycin-resistant Enterococcus by agar dilution method; assay type: functional; method in brief: as §1
Haemophilus influenzae = assay: Antimicrobial activity against Haemophilus influenzae; assay type: functional
Moraxella catarrhalis = assay: Antimicrobial activity against Moraxella catarrhalis; assay type: functional
Escherichia coli = assay: Antimicrobial activity against Escherichia coli ATCC 25922; assay type: functional
Staphylococcus [7] = assay: Antimicrobial activity against methicillin-resistant coagulase-negative Staphylococcus by agar dilution method; assay type: functional; method in brief: as §1
Staphylococcus aureus [8] = assay: Antimicrobial activity against Staphylococcus aureus ATCC 25923 by agar dilution method

Compound | MIC (Staphylococcus aureus [1]) | MIC (Staphylococcus aureus [2]) | MIC (Staphylococcus aureus [3]) | MIC (Staphylococcus [4]) | MIC (Streptococcus pneumoniae) | MIC (Enterococcus [5]) | MIC (Enterococcus [6]) | MIC (Haemophilus influenzae) | MIC (Moraxella catarrhalis) | MIC (Escherichia coli) | MIC (Staphylococcus [7]) | MIC (Staphylococcus aureus [8])
O=C1O[C@@H](Cn2ccnn2)CN1c1ccc(N2CCN(S(=O)(=O)c3cccs3)CC2)c(F)c1 | > 8 µg/mL | 0.5 µg/mL (≈ 1.02 µM) | 0.5 µg/mL (≈ 1.02 µM) | 0.5 µg/mL (≈ 1.02 µM) | 1 µg/mL (≈ 2.03 µM) | 0.5 µg/mL (≈ 1.02 µM) | 0.5 µg/mL (≈ 1.02 µM) | ≥ 8 µg/mL | ≥ 8 µg/mL | ≥ 8 µg/mL | 0.5 µg/mL (≈ 1.02 µM) | 1 µg/mL (≈ 2.03 µM)
O=C(c1ccccc1Cl)N1CCN(c2ccc(N3C[C@H](Cn4ccnn4)OC3=O)cc2F)CC1 | 8 µg/mL | 0.5 µg/mL (≈ 1.03 µM) | 0.5 µg/mL (≈ 1.03 µM) | 0.5 µg/mL (≈ 1.03 µM) | 4 µg/mL (≈ 8.25 µM) | 0.5 µg/mL (≈ 1.03 µM) | 0.5 µg/mL (≈ 1.03 µM) | ≥ 8 µg/mL | ≥ 8 µg/mL | ≥ 8 µg/mL | 0.5 µg/mL (≈ 1.03 µM) | 1 µg/mL (≈ 2.06 µM)
O=C(c1ccc(Cl)cc1)N1CCN(c2ccc(N3C[C@H](Cn4ccnn4)OC3=O)cc2F)CC1 | 8 µg/mL | 0.25 µg/mL (≈ 0.516 µM) | 0.25 µg/mL (≈ 0.516 µM) | 0.12 µg/mL (≈ 0.247 µM) | 1 µg/mL (≈ 2.06 µM) | 0.5 µg/mL (≈ 1.03 µM) | 0.5 µg/mL (≈ 1.03 µM) | ≥ 8 µg/mL | ≥ 8 µg/mL | ≥ 8 µg/mL | 0.12 µg/mL (≈ 0.247 µM) | 0.5 µg/mL (≈ 1.03 µM)
O=C(c1ccccc1F)N1CCN(c2ccc(N3C[C@H](Cn4ccnn4)OC3=O)cc2F)CC1 | 8 µg/mL | 0.25 µg/mL (≈ 0.534 µM) | 0.25 µg/mL (≈ 0.534 µM) | 0.25 µg/mL (≈ 0.534 µM) | 1 µg/mL (≈ 2.13 µM) | 0.5 µg/mL (≈ 1.07 µM) | 0.5 µg/mL (≈ 1.07 µM) | ≥ 8 µg/mL | ≥ 8 µg/mL | ≥ 8 µg/mL | 0.25 µg/mL (≈ 0.534 µM) | 0.5 µg/mL (≈ 1.07 µM)
O=C(c1ccc(F)cc1)N1CCN(c2ccc(N3C[C@H](Cn4ccnn4)OC3=O)cc2F)CC1 | 4 µg/mL | 0.5 µg/mL (≈ 1.07 µM) | 0.5 µg/mL (≈ 1.07 µM) | 0.5 µg/mL (≈ 1.07 µM) | 0.5 µg/mL (≈ 1.07 µM) | 1 µg/mL (≈ 2.13 µM) | 0.5 µg/mL (≈ 1.07 µM) | ≥ 8 µg/mL | ≥ 8 µg/mL | ≥ 8 µg/mL | 0.5 µg/mL (≈ 1.07 µM) | 1 µg/mL (≈ 2.13 µM)
O=C(c1cccc(F)c1)N1CCN(c2ccc(N3C[C@H](Cn4ccnn4)OC3=O)cc2F)CC1 | 4 µg/mL | 0.25 µg/mL (≈ 0.534 µM) | 0.25 µg/mL (≈ 0.534 µM) | 0.5 µg/mL (≈ 1.07 µM) | 0.5 µg/mL (≈ 1.07 µM) | 0.5 µg/mL (≈ 1.07 µM) | 0.5 µg/mL (≈ 1.07 µM) | ≥ 8 µg/mL | ≥ 8 µg/mL | ≥ 8 µg/mL | 0.5 µg/mL (≈ 1.07 µM) | 1 µg/mL (≈ 2.13 µM)
O=C1O[C@@H](Cn2ccnn2)CN1c1ccc(N2CCN(S(=O)(=O)c3ccccc3)CC2)c(F)c1 | 8 µg/mL | 0.5 µg/mL (≈ 1.03 µM) | 0.5 µg/mL (≈ 1.03 µM) | 0.5 µg/mL (≈ 1.03 µM) | 1 µg/mL (≈ 2.06 µM) | 2 µg/mL (≈ 4.11 µM) | 0.5 µg/mL (≈ 1.03 µM) | ≥ 8 µg/mL | ≥ 8 µg/mL | ≥ 8 µg/mL | 0.5 µg/mL (≈ 1.03 µM) | 2 µg/mL (≈ 4.11 µM)
O=C(Cc1ccccc1)N1CCN(c2ccc(N3C[C@H](Cn4ccnn4)OC3=O)cc2F)CC1 | 4 µg/mL | 0.5 µg/mL (≈ 1.08 µM) | 0.5 µg/mL (≈ 1.08 µM) | 0.5 µg/mL (≈ 1.08 µM) | 0.5 µg/mL (≈ 1.08 µM) | 0.5 µg/mL (≈ 1.08 µM) | 1 µg/mL (≈ 2.15 µM) | ≥ 8 µg/mL | ≥ 8 µg/mL | ≥ 8 µg/mL | 0.5 µg/mL (≈ 1.08 µM) | 2 µg/mL (≈ 4.31 µM)
